This is a sample that favours compounds with a hit; in the whole collection about 1.7% have one here.
SUMO1 PPI mod = SUMO1-SIM interaction modulation; P63165; SUMO1 binding to a labelled peptide, TR-FRET, 1 h; inhibition, % at 20 µM; 0.33% of 360,000 active; in the data active = inhibition above about 37%
Target sequence (P63165 whole entry, looked up): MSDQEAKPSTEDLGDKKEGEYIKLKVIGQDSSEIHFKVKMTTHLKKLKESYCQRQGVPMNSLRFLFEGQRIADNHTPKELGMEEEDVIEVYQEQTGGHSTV
LMPTP inh = LMPTP (human) inhibition | AID 651560 | recombinant LMPTP-A, OMFP fluorogenic substrate, fluorescence intensity | inhibition, % at 20 µM | 0.22% of 360,000 active;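 active = compounds that cut the enzyme signal by at least half of the control window in the single-dose screen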
Target sequence (P24666 whole entry, looked up): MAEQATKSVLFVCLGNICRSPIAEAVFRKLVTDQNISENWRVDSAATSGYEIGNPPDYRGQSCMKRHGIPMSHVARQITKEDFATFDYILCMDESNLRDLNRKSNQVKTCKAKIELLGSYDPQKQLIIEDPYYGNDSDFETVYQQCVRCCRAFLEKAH
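Material: LMPTP-A; amount: 0.625 nM enzyme; doses: single 20 µM dose; times: reaction 50 min, room temperature, dark; technique: fluorescence intensity of OMFP turnover product; benchmarks: no-enzyme and uninhibited controls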
STEP inh = STEP (human) phosphatase inhibition. recombinant STEP, OMFP fluorogenic substrate, fluorescence. inhibition, % at 20 µM. 0.25% of 360,000 active. AID 588621;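 active = inhibition at 20 µM, scaled per plate between control wells, above about 37%, limit read from the data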
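System: STEP phosphatase, cell-free reaction; Buffer or medium: Bis-Tris pH 6.0 buffer with DTT, detergent; Incubation: 20 min at room temperature, dark; Measured by: fluorescence, 480/540 nm.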
DNMT1 inh = blocks human DNA methyltransferase DNMT1 | P26358 | DNMT1 molecular beacon, Hinp1I cleavage, fluorescence | inhibition (reported as % activation of signal), % at 10 µM | 0.83% of 360,000 active | AID 588458; in the data active = inhibition above about 50%
Scp-1 inhibitor = inhibitors of human Scp-1 phosphatase; Recombinant Scp1, phosphopeptide, malachite green phosphate absorbance; inhibition, % at 20 µM; 0.88% of 340,000 active; AID 493091;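 active = inhibition above about 50% at 20 µM, limit read from the data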
Target sequence (Q9GZU7 76-261 limits assumed): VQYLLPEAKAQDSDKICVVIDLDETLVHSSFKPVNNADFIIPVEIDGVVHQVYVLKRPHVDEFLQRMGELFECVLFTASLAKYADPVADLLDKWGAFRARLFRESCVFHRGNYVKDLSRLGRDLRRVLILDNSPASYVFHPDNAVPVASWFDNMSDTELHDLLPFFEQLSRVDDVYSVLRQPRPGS
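Incubation: 45 min enzyme reaction at room temperature / System: truncated SCP-1 phosphatase (76-261aa) / Reagent: Phospho 17-mer peptide substrate / Buffer or medium: Acidic Tris acetate buffer with magnesium and detergent / Signal: absorbance at 630 nm / Doses: one concentration, 20 µM, with 1.0% DMSO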
Scp1 confirm = confirmation of human Scp-1 phosphatase inhibitors. inhibition, % at 20 µM. AID 540281. recombinant SCP-1 catalytic domain, phosphate release, malachite green absorbance. 61% of 2,500 active. shares compounds with Scp-1 inhibitor
MG interference = interferes with malachite green readout, flagging false Scp-1 hits; shares compounds with Scp-1 inhibitor; Colorimetric interference counterscreen, malachite green absorbance 630 nm; apparent inhibition (interference), % at 20 µM; 2,500 tested, under 10 active;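 note: compounds added after enzyme reaction finished so only phosphate colour detection is probed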
Scp-1 Tm shift = Scp-1 (human) binding by thermal shift; Recombinant SCP1, Sypro Orange thermal shift Tm; thermal shift relative to vanadate control, % at 40 µM; shares compounds with Scp-1 inhibitor; 25% of 1,500 active;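 active = substances whose mean melting-temperature shift, as a percentage of the reference inhibitor's shift, reaches about 5.3%, limit read from the data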
Large screens that a line does not name were inactive (follow-up assays come after a bar, where shown).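 Rule for the calls, unless noted: active = inhibition of at least 30% at 20 µM; inactive = the rest.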

CC(=O)Nc1ccc(/C(C)=N/NC(=O)c2ccc(COc3ccccc3Cl)o2)cc1	Scp-1 inhibitor 104.0 | Scp1 confirm 65.1 | MG interference inactive | Scp-1 Tm shift inactive
O=C(CN1C(=O)c2ccccc2C1=O)NN1C(=O)c2ccccc2C1=O	Scp-1 inhibitor 55.5 | Scp1 confirm inactive | MG interference inactive
O=C(COC(=O)Cc1cccc(C(F)(F)F)c1)NCc1ccco1	DNMT1 inh 91.9, Scp-1 inhibitor 76.6 | Scp1 confirm 67.9 | MG interference inactive | Scp-1 Tm shift inactive
COc1ccc(F)cc1S(=O)(=O)NC1CCCC1	none
O=C(Nc1nc(-c2ccccn2)cs1)C1CC(=O)N(c2ccc3c(c2)OCCO3)C1 (stereo unspecified)	none
CCn1c(SCC(=O)N/N=C/C(C)=C\c2ccco2)nnc1-c1ccccc1	Scp-1 inhibitor 76.3 | Scp1 confirm 60.4 | MG interference inactive | Scp-1 Tm shift inactive
O=C(Nc1ccncc1)c1sc2ccccc2c1Cl	none
O=C(OCc1cn([C@H]2CN(C(=O)C3CCCCC3)[C@@H](c3ccccc3)C[C@@H]2O)nn1)c1ccccc1	none (no result: Scp-1 inhibitor)
N#Cc1ccsc1NC(=O)CCS(=O)(=O)c1ccccc1	none
N#CCC(=O)N/N=C/c1ccc(Sc2nc3ccccc3s2)o1	Scp-1 inhibitor 99 | Scp1 confirm 81 | MG interference inactive | Scp-1 Tm shift 8.1
CC(=O)c1cccc(NC(=O)C(C)OC(=O)CCCN=C2NS(=O)(=O)c3ccccc32)c1 (stereo unspecified)	none
N#Cc1ccsc1NC(=O)COC(=O)CCS(=O)(=O)c1ccccc1	Scp-1 inhibitor 50 | Scp1 confirm 69 | MG interference inactive | Scp-1 Tm shift 5.7
Cc1ccc(S(=O)(=O)N2CCN(C(=O)c3ccco3)CC2)cc1	none
COc1cc(NC(=O)c2ccc3c(c2)C(=O)N(CCC(C)C)C3=O)c(C(=O)O)cc1OC	STEP inh 61.3, Scp-1 inhibitor 71.6 | Scp1 confirm 59.9 | MG interference inactive | Scp-1 Tm shift 6.1
O=C(O)c1cccc(N2C(=O)C3CC=C(Cl)CC3C2=O)c1 (stereo unspecified)	Scp-1 inhibitor 109 | Scp1 confirm 57 | MG interference inactive | Scp-1 Tm shift inactive
Cc1ccc(Cn2nc(C)c(NC(=O)CSc3nc4c(c(C(F)(F)F)n3)CCc3ccccc3-4)c2C)cc1	none
CCN(CC)S(=O)(=O)c1ccc(O)c(C(=O)OCC(=O)N2CCCC2)c1	Scp-1 inhibitor 52.7 | Scp1 confirm inactive | MG interference inactive
O=C(NCCNCc1ccccc1)c1ccco1	DNMT1 inh 68, Scp-1 inhibitor 70 | Scp1 confirm 49 | MG interference inactive | Scp-1 Tm shift 9.6
COc1ccc2[nH]cc(/C=C/c3cc[n+](C)cc3)c2c1	Scp-1 inhibitor 58.2 | Scp1 confirm inactive | MG interference inactive
O=C1CCCN1CCCNS(=O)(=O)c1ccc(F)c(F)c1	none | Scp1 confirm inactive | MG interference inactive
Cc1cccc(C(=O)OCC(=O)NCc2ccco2)c1	none
C[N+]1(CN2C(=O)C3C4C=CC(C4)C3C2=O)CCCCC1 (stereo unspecified)	Scp-1 inhibitor 103 | Scp1 confirm 89 | MG interference inactive | Scp-1 Tm shift inactive
Cc1[nH]c(C)c(S(=O)(=O)NCc2ccc(F)cc2)c1C(=O)N1CCCC1	none
CCN(CC(=O)Nc1ccc(NC(C)=O)cc1)C(=O)c1ccc(NC2CC2)c([N+](=O)[O-])c1	none
CC(C)[C@H](NC(=O)OC(C)(C)C)c1cc(C(=O)NCCc2c[nH]c3ccccc23)c(N)s1	none (no result: STEP inh, DNMT1 inh, Scp-1 inhibitor)
Cn1c(SCC(=O)N/N=C/C=C\c2ccco2)nc2ccccc21	DNMT1 inh 54, Scp-1 inhibitor 84 | Scp1 confirm 62 | MG interference inactive | Scp-1 Tm shift inactive
C=CC#CC1(O)CC(C)[N+](C)(C)CC1C (stereo unspecified)	Scp-1 inhibitor 103.7 | Scp1 confirm 77.7 | MG interference inactive | Scp-1 Tm shift inactive
CC(OC(=O)Cc1n[nH]c(=O)c2ccccc12)C(=O)Nc1ccc(F)cc1Cl (stereo unspecified)	none
CCCc1ccc(C(=O)NNc2cc(Cl)ccc2Cl)cc1	none
COc1ccc(C(=O)Nc2ccccc2C(=O)Nc2cc(C)ccn2)cc1	none
Cc1ccc(NC(=O)CN(C)C(=O)c2ccc(S(=O)(=O)N(C)c3ccccc3)cc2)cc1	Scp-1 inhibitor 54.2 | Scp1 confirm inactive | MG interference inactive
Cc1cc(N/N=C/c2ccc(N(C)C)cc2)c2ccccc2n1	none
CCCc1n(CC(O)COC2CCCCC2)c2ccccc2[n+]1C (stereo unspecified)	Scp-1 inhibitor 100 | Scp1 confirm 77 | MG interference inactive | Scp-1 Tm shift inactive
O=C(Cc1ccc(Br)cc1)NNC(=O)Nc1ccc(Cl)cc1	Scp-1 inhibitor 63.4 | Scp1 confirm 62.0 | MG interference inactive | Scp-1 Tm shift inactive
CCn1c(C)[n+](CC)c2ccc(S(=O)(=O)N(C)C)cc21	Scp-1 inhibitor 89.1 | Scp1 confirm inactive | MG interference inactive
Cc1cc2c(cc1C)NC(c1cccnc1)C1=C(CC(C)(C)CC1=O)N2 (stereo unspecified)	none
O=C(O)CSc1c2c(nc3cc(C(=O)Nc4ccc(F)c(Cl)c4)ccc13)CCCC2	Scp-1 inhibitor 52 | Scp1 confirm 83 | MG interference inactive | Scp-1 Tm shift inactive
COCCn1nnnc1C(C(C)C)N1CCSCC1 (stereo unspecified)	Scp-1 inhibitor 67 | Scp1 confirm inactive | MG interference inactive
CCC(C)c1ccccc1NC(=O)c1[nH]c(C)c(C(C)=O)c1C (stereo unspecified)	Scp-1 inhibitor 53.9 | Scp1 confirm inactive | MG interference inactive
CC1CCCC/C1=N\NC(=S)NCCc1ccccc1 (stereo unspecified)	none
COC(=O)c1c(C)[nH]c(C(=O)NCc2ccco2)c1C	none
CCN(CC)S(=O)(=O)c1cccc(C(=O)Nc2ccc(S(=O)(=O)NC3=NCCCCC3)cc2)c1	Scp-1 inhibitor 55.7 | Scp1 confirm inactive | MG interference inactive
CC(=O)c1ccc(NCC(=O)N2CCN(S(=O)(=O)c3ccccc3)CC2)cc1	none
COc1ccc(OCCCC(=O)Nc2cc(Cl)ccc2-n2cncn2)cc1	none
O=C1C(=Cc2ccco2)C(=O)c2ccccc21	none
